Source: paper PMC4317571 (Structure (London, England : 1993), 2015)
Blank lines part the entries; values can stand above or below the compound they belong to. Where no end group is shown, it is not given here. Me2 = dimethyl on the lysine side-chain amine

Assays:
[1] = tested on: anti-p53K382me2 antibodies; assay: Dot-blot reactivity of anti-p53K382me2 antibody toward p53 peptides; type: binding, rabbit; conditions: relative to p53K381acK382me2 peptide, residues 377–386
53BP1 TTD, wild type = 53BP1 TTD, wild type (Homo sapiens, UniProt Q12888); assay: NMR binding to 53BP1 TTD; conditions: 15N-labeled TTD, peptide titrated in
53BP1 TTD, wild type, sequence (Q12888 1484-1603 limits assumed): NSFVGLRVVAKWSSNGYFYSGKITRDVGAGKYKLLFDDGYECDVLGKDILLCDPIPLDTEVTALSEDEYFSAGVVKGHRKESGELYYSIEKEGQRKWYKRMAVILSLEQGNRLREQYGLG

p53K382me2 in U2OS cells = assay: Immunoblot of immunoprecipitated p53: anti-p53K382me2 reactivity; type: cell-based, human
In short: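 Sub-confluent U2OS cells were grown in DMEM with 10% FBS and left untreated or given doxorubicin for 4 h. TSA (400 nM) was given for 1 h, in combined treatment added 3 h after doxorubicin. Cells were lysed in Tris pH 7.4/NaCl/Triton buffer with inhibitors. p53 was pulled down from 1 mg protein on DO-1 agarose overnight at 4 °C and eluted non-reducing at 70 °C. Blots were probed overnight at 4 °C with anti-K382me2 and a light-chain-specific secondary.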

GST 53BP1-TTD = assay: Biotinylated p53 peptide microarray binding of GST-tagged 53BP1 TTD; conditions: biotinylated p53 peptides; four replicate array binding experiments
In short: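 Biotinylated p53 C-terminal peptides (residues 366–390) printed on streptavidin-coated glass slides, then probed with GST-tagged 53BP1 TTD. Binding is shown as normalized mean intensity on a 0 (undetectable) to 1 (strong) scale from four replicate array experiments. Agreement between duplicate arrays was assessed by linear regression correlation.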

[2] = tested on: p300/CBP at p53 target regions; assay: p300 ChIP-seq enrichment at p53 target regions; type: cell-based; conditions: meta-analysis of public ChIP-seq data, mouse ES cells

Compound: p53K382me2: p53 peptide dimethylated at K382 (residues 377–386; biotinylated 366–390 for microarray) (SSHLKSKKGQSTSRHKK(Me2)LMFKTEGP; also: biotin label, position not given here)
anti-p53K382me2 antibody reactivity, fold weaker than with p53K381acK382me2 peptide [1]: 16 fold
chemical shift changes in 1H,15N HSQC spectra of TTD (in words) (53BP1 TTD, wild type): most significant changes in the K382me2-binding cage

Compound: CC(/C=C/C(=O)NO)=C\[C@@H](C)C(=O)c1ccc(N(C)C)cc1 [TSA]
p53K382me2 level under basal conditions (in words) (p53K382me2 in U2OS cells; basal, with TSA 400 nM, 1 h): little p53K382me2 was present

GST-TTD binding in peptide microarray (in words) (GST 53BP1-TTD): more weakly
Compound: p53K370me2: p53 CTD peptide dimethylated at K370 (SSHLK(Me2)SKKGQSTSRHKKLMFKTEGP; also: biotin label, position not given here)

GST-TTD binding in peptide microarray (in words) (GST 53BP1-TTD): more weakly
Compound: p53K372me2: p53 CTD peptide dimethylated at K372 (SSHLKSK(Me2)KGQSTSRHKKLMFKTEGP; also: biotin label, position not given here)

Compound: COc1cccc2c1C(=O)c1c(O)c3c(c(O)c1C2=O)C[C@@](O)(C(=O)CO)C[C@@H]3O[C@H]1C[C@H](N)[C@H](O)[C@H](C)O1 [doxorubicin]
p53K382me2 level in immunoprecipitated p53 (in words) (p53K382me2 in U2OS cells; doxorubicin 4 h (5 µg/mL in legend, 0.5 µg/mL in method)): increased substantially
p300/CBP at p53 target regions (in words) [2]: enrichment of p300/CBP

GST-TTD binding in peptide microarray (in words) (GST 53BP1-TTD): recognizes
Compound: p53K382me2K386ac: biotinylated p53 CTD peptide with K382me2 and K386ac (SSHLKSKKGQSTSRHKK(Me2)LMFK(Ac)TEGP; also: biotin label, position not given here)
